Activity calls are given as the source filed them. The calls are words filed in the database; no cut-off is given here.
Key:
Histamine H3 receptor [1] = biological target: T1, Histamine H3 receptor (Homo sapiens, UniProt Q9Y5N1); assay: Displacement of [3H]Nalpha-Methylhistamine from recombinant human histamine H3 receptor expressed in HEK293 cell membranes after 90 mins by liquid scintillation counting analysis
Mus musculus [2] = assay: Anticonvulsant activity in CF-1 albino mouse assessed as protection against maximal electroshock-induced seizures at 30 mg/kg, ip after 0.5 hrs; assay type: functional, organism-based
Procedure, shortened: (§1)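 Male CF-1 albino mice received compound i.p. as a suspension in 0.5% methylcellulose (30, 100 or 300 mg/kg). Maximal electroshock seizure test read 0.5 h and 4 h after dosing. Result given as animals protected/animals tested.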

Mus musculus [3] = assay: Anticonvulsant activity in CF-1 albino mouse assessed as protection against maximal electroshock-induced seizures at 30 mg/kg, ip after 4 hrs; assay type: functional, organism-based; procedure, shortened: as §1
Mus musculus [4] = assay: Anticonvulsant activity in CF-1 albino mouse assessed as protection against maximal electroshock-induced seizures at 100 mg/kg, ip after 0.5 hrs; assay type: functional, organism-based; procedure, shortened: as §1
Mus musculus [5] = assay: Anticonvulsant activity in CF-1 albino mouse assessed as protection against maximal electroshock-induced seizures at 100 mg/kg, ip after 4 hrs; assay type: functional, organism-based; procedure, shortened: as §1
Mus musculus [6] = assay: Anticonvulsant activity in CF-1 albino mouse assessed as protection against subcutaneous pentetrazole-induced seizures at 30 mg/kg, ip after 0.5 hrs; assay type: functional, organism-based
Mus musculus [7] = assay: Anticonvulsant activity in CF-1 albino mouse assessed as protection against subcutaneous pentetrazole-induced seizures at 30 mg/kg, ip after 4 hrs; assay type: functional, organism-based
Mus musculus [8] = assay: Anticonvulsant activity in CF-1 albino mouse assessed as protection against subcutaneous pentetrazole-induced seizures at 100 mg/kg, ip after 4 hrs; assay type: functional, organism-based
Mus musculus [9] = assay: Neurotoxicity in CF-1 albino mouse assessed as unable to grasp at 100 mg/kg, ip after 0.5 hrs by rotarod test; assay type: toxicity, organism-based; settings: in vivo
Procedure, shortened: (§2)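 Anticonvulsant Screening Program (NINDS) Phase 1 neurotoxicity screen in male albino CF-1 mice. Compounds were given i.p. as suspensions in 0.5% methylcellulose at 30, 100 and/or 300 mg/kg, and animals were observed 0.5 h and 4 h after dosing. The rotarod test was scored as number of animals showing toxicity over number tested, with the kind of toxicity recorded: inability to grasp rotorod, death, diarrhea, continuous seizure activity, loss of righting reflex, myoclonic jerks or tremors.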

Mus musculus [10] = assay: Neurotoxicity in CF-1 albino mouse assessed as death at 300 mg/kg, ip after 0.5 hrs by rotarod test; assay type: toxicity, organism-based; settings: in vivo; procedure, shortened: as §2
Mus musculus [11] = assay: Neurotoxicity in CF-1 albino mouse assessed as death at 100 mg/kg, ip after 4 hrs by rotarod test; assay type: toxicity, organism-based; settings: in vivo; procedure, shortened: as §2
Mus musculus [12] = assay: Neurotoxicity in CF-1 albino mouse at 30 mg/kg, ip after 4 hrs by rotarod test; assay type: toxicity, organism-based; settings: in vivo
Procedure, shortened: (§3)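 Male CF-1 mice were dosed i.p. with compound suspended in 0.5% methylcellulose (30, 100 or 300 mg/kg). Neurotoxicity was scored by rotarod 0.5 h and 4 h after dosing, as animals showing toxicity/animals tested. Type of toxicity was noted, e.g. inability to grasp the rod, tremors, death.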

[13] = Lipophilicity of compound by RP-TLC analysis; assay type: physicochemical; settings: methanol:acetic acid:water
Procedure, shortened: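 Reversed-phase TLC on RP-18 plates with methanol:acetic acid:water mobile phase (acid constant at 10%, methanol 85–55% in 5% steps). Spots visualised with iodine. RM values were derived from Rf and extrapolated to zero methanol to give RM0.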

Rattus norvegicus = assay: Anticonvulsant activity in albino Sprague-Dawley rat assessed as protection against maximal electroshock-induced seizures at 30 mg/kg, po after 0.5 to 4 hrs; assay type: functional, organism-based
Procedure, shortened: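 Male Sprague-Dawley rats, four per group, were given compound orally at a fixed 30 mg/kg in 0.5% methylcellulose suspension. Maximal electroshock test was read at 0.5 h and 4 h.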

Histamine H3 receptor [14] = biological target: T1, Histamine H3 receptor; assay: Displacement of [125I]Iodoproxyfan from recombinant human histamine H3 receptor expressed in CHOK1 cell membranes after 90 mins
Procedure, shortened: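 Membranes of CHO-K1 cells expressing hH3R were incubated 90 min at 25 °C, shaken at 250 rpm, with [125I]iodoproxyfan (16–50 pM) and test compound. Nonspecific binding was defined with 1 μM imetit. Separation by filtration on PEI-treated GF/B filters. Ki obtained from IC50 by Cheng-Prusoff.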

Histamine H3 receptor [15] = biological target: T1, Histamine H3 receptor; assay: Antagonist activity at recombinant human histamine H3 receptor expressed in HEK293 cells assessed as inhibition of forskolin-stimulated intracellular cAMP accumulation after 30 mins by TR-FRET TR-FRET assay; assay type: functional, cell-based
Procedure, shortened: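 TR-FRET cAMP immunoassay in HEK293 cells stably expressing hH3R, 300 cells/well. (R)-α-methylhistamine (15 nM), forskolin (10 μM) and antagonist (0.1 nM–10 μM) added together. Stimulation 30 min at room temperature, then Eu-cAMP tracer and ULight anti-cAMP antibody added for 1 h. Mean of three experiments, each in triplicate.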

HEK293 = assay: Cytotoxicity against HEK293 cells assessed as reduction in cell viability after 48 hrs by EZ4U Non-radioactive cell proliferation assay; assay type: cell-based; settings: Homo sapiens, HEK293, 48 h
Procedure, shortened: (§4)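 IMR-32 cells (2×10^4/well) or HEK-293 cells (1.5×10^4/well) in DMEM with 10% FBS were preincubated 24 h at 37 °C, 5% CO2. Compounds from 25 mM DMSO stocks were added at final 0.01–250 μM, with DMSO ≤1%. After 48 h, EZ4U label was added for 5 h and absorbance read at 492 nm.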

IMR-32 = assay: Cytotoxicity against human IMR32 cells assessed as reduction in cell viability after 48 hrs by EZ4U Non-radioactive cell proliferation assay; assay type: cell-based; settings: IMR-32, 48 h; procedure, shortened: as §4
CYP3A4 = CYP3A4 (Homo sapiens, UniProt P08684); assay: Activation of recombinant human CYP3A4 using Luciferin-BE as substrate at 25 uM in presence of NADPH by P450-Glo luminescence assay relative to control; assay type: ADME; settings: recombinant human CYP3A4, probe Luciferin-PPXE, in the assay text read “Luciferin-PPXE” for “Luciferin-BE”, read-out: Activity
Procedure, shortened: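 Recombinant human CYP3A4 P450-Glo luminescence assay: enzyme converts luciferin substrate to D-luciferin, then firefly luciferase is added and light output read as a measure of CYP3A4 activity. Final ligand concentrations 0.025–25 μM.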

Mus musculus [16] = assay: Anticonvulsant activity in CF-1 albino mouse assessed as protection against subcutaneous pentetrazole-induced seizures at 100 mg/kg, ip after 0.5 hrs; assay type: functional, organism-based
Mus musculus [17] = assay: Neurotoxicity in CF-1 albino mouse at 100 mg/kg, ip after 4 hrs by rotarod test; assay type: toxicity, organism-based; settings: in vivo; procedure, shortened: as §3
[18] = Safety index, ratio of compound IC50 to doxorubicin IC50 for HEK293 cells after 48 hrs by EZ4U non-radioactive cell proliferation assay; assay type: ADME, cell-based; settings: human, read-out: Ratio IC50
[19] = Safety index, ratio of compound IC50 to doxorubicin IC50 for human IMR32 cells after 48 hrs by EZ4U Non-radioactive cell proliferation assay; assay type: ADME, cell-based; settings: IMR-32 cells, read-out: Ratio IC50
Mus musculus [20] = assay: Anticonvulsant activity in CF-1 albino mouse assessed as protection against maximal electroshock-induced seizures at 300 mg/kg, ip after 0.5 hrs; assay type: functional, organism-based; procedure, shortened: as §1
Mus musculus [21] = assay: Anticonvulsant activity in CF-1 albino mouse assessed as protection against subcutaneous pentetrazole-induced seizures at 300 mg/kg, ip after 0.5 hrs; assay type: functional, organism-based
Mus musculus [22] = assay: Anticonvulsant activity in CF-1 albino mouse assessed as protection against subcutaneous pentetrazole-induced seizures at 300 mg/kg, ip after 4 hrs; assay type: functional, organism-based
Mus musculus [23] = assay: Neurotoxicity in CF-1 albino mouse at 30 mg/kg, ip after 0.5 hrs by rotarod test; assay type: toxicity, organism-based; settings: in vivo; procedure, shortened: as §3

T1 sequence (Q9Y5N1 whole entry): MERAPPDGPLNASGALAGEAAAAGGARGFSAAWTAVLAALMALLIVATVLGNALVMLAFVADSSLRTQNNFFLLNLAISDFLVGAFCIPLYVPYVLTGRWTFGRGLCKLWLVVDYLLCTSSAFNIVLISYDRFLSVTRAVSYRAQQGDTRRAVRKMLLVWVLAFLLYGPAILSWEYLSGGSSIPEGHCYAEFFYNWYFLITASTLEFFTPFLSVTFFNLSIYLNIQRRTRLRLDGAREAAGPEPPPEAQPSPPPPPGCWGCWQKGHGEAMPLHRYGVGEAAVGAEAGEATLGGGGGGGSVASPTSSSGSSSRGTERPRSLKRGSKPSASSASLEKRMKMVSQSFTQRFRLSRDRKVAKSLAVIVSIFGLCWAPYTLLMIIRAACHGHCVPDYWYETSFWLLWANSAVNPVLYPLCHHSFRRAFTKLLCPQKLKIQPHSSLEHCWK
CYP3A4, sequence (P08684 whole entry): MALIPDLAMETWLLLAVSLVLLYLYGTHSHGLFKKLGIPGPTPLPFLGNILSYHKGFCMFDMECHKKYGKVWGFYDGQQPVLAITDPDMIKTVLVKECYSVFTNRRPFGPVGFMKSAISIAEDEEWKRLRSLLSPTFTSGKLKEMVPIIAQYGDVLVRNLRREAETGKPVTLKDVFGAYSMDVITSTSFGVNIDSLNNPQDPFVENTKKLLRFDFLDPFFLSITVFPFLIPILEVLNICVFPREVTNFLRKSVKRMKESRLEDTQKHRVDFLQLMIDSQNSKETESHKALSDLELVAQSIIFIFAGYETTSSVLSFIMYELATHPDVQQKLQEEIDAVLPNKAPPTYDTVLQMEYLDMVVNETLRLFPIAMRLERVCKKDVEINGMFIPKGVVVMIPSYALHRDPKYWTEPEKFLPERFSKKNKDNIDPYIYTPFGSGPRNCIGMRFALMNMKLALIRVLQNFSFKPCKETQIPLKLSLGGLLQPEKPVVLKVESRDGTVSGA

Structure (SMILES) | Activity (Mus musculus [2]) | Activity (Mus musculus [3]) | Activity (Mus musculus [5]) | Activity (Mus musculus [6]) | Activity (Mus musculus [7]) | Activity (Mus musculus [8]) | Activity (Mus musculus [12]) | Rm [13] | Activity (Rattus norvegicus) | Ki (Histamine H3 receptor [14]) [nM] | Activity (Mus musculus [16]) | Activity (Mus musculus [17]) | also measured
CCC(C)(C)c1ccc(OCCCCN2CCCC(C)C2)cc1.O=C(O)C(=O)O (stereo unspecified) | Active | inactive | Active | inactive | inactive | inactive | Non-Toxic | 2.294 | inactive |  |  |  | Ki (Histamine H3 receptor [1]): 46 nM; Activity (Mus musculus [4]): Active; Activity (Mus musculus [9]): Toxic; Activity (Mus musculus [10]): Toxic; Activity (Mus musculus [11]): Toxic
CCC(C)(C)c1ccc(OCCCCCCCCN2CCCCCC2)cc1.O=C(O)C(=O)O |  |  |  |  |  |  |  | 3.384 |  | 182 |  |  | 
CCC(C)(C)c1ccc(OCCCCCN2CCCCC2)cc1.O=C(O)C(=O)O | inactive | inactive | inactive | inactive | inactive | inactive | Non-Toxic | 2.172 |  | 8.8 | inactive | Non-Toxic | EC50 (Histamine H3 receptor [15]): 157 nM; IC50 (HEK293): 41200 nM; IC50 (IMR-32): 72700 nM; activity at 25 µM (CYP3A4): 21%; selectivity ratio at 48 h [18]: 50 to 90; selectivity ratio at 48 h [19]: > 1000
CCC(C)(C)c1ccc(OCCCCCN2CCCC(C)C2)cc1.O=C(O)C(=O)O (stereo unspecified) | inactive | inactive | Active | inactive | inactive | inactive | Non-Toxic | 2.342 |  | 13.6 | inactive |  | EC50 (Histamine H3 receptor [15]): 164 nM; IC50 (HEK293): 25100 nM; IC50 (IMR-32): 30900 nM; activity at 25 µM (CYP3A4): 52%; selectivity ratio at 48 h [18]: 50 to 90; selectivity ratio at 48 h [19]: > 1000
CCC(C)(C)c1ccc(OCCCCCCCCN2CCCCC2)cc1.O=C(O)C(=O)O |  |  |  |  |  |  |  | 3.075 |  | 326 |  |  | 
CCC(C)(C)c1ccc(OCCCCCCCCN2CCCC(C)C2)cc1.O=C(O)C(=O)O (stereo unspecified) | inactive | inactive | Active | inactive | inactive | inactive | Non-Toxic | 3.562 | inactive | 121 | inactive | Non-Toxic | Activity (Mus musculus [20]): Active; Activity (Mus musculus [21]): inactive; Activity (Mus musculus [22]): inactive; Activity (Mus musculus [23]): Non-Toxic
CCC(C)(C)c1ccc(OCCCCN2CCCCC2)cc1.O=C(O)C(=O)O | Active | inactive |  | inactive | inactive | inactive | Non-Toxic | 1.883 | inactive |  | inactive | Non-Toxic | Ki (Histamine H3 receptor [1]): 140 nM; Activity (Mus musculus [4]): Active; Activity (Mus musculus [9]): Toxic; Activity (Mus musculus [10]): Toxic

Source: ChEMBL document CHEMBL4219023, “Synthesis and biological activity of novel tert-amylphenoxyalkyl (homo)piperidine derivatives as histamine H3R ligands” (Bioorg Med Chem, 2017)
